Data published in ChEMBL document CHEMBL1121742, “Synthesis and antibacterial activity of some ester, amides, and hydrazides of 3-carboxyrifamycin S. Relationship between structure and activity of ansamycins” (1981).
In brackets after ≈: the same amount, converted by molar mass.

Experiments:
Escherichia coli [1] = experiment: Minimum inhibitory concentration of compound tested for antibacterial activity against Escherichia coli ML/35; format: functional
How it was run: (§1)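 MIC by serial dilution in liquid medium in test tubes. Medium was brain-heart infusion and the inoculum was 10⁶ cells/mL. Tubes were incubated at 35 °C for 24 h. MIC was taken as the lowest antibiotic concentration preventing visible growth.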

Klebsiella pneumoniae [2] = experiment: Minimum inhibitory concentration of compound tested for antibacterial activity against Klebsiella pneumoniae ottaviani; format: functional; how it was run: as §1
Salmonella paratyphi = experiment: Minimum inhibitory concentration of compound tested for antibacterial activity against Salmonella paratyphi BO 248 K(Sclavo); format: functional, Salmonella enterica subsp. enterica serovar Paratyphi A; conditions: Salmonella enterica
Staphylococcus aureus = experiment: Minimum inhibitory concentration of compound tested for antibacterial activity against Staphylococcus aureus 209 P(FDA); format: functional; how it was run: as §1
Escherichia coli [3] = experiment: Minimum inhibitory concentration of compound tested for antibacterial activity against Escherichia coli ML/35; 25-50; format: functional; how it was run: as §1
Klebsiella pneumoniae [4] = experiment: Minimum inhibitory concentration of compound tested for antibacterial activity against Klebsiella pneumoniae ottaviani; 25-50; format: functional; how it was run: as §1

Structure (SMILES) | MIC (Escherichia coli [1]) | MIC (Klebsiella pneumoniae [2]) | MIC (Salmonella paratyphi) | MIC (Staphylococcus aureus) | MIC (Escherichia coli [3]) | MIC (Klebsiella pneumoniae [4])
COC1/C=C/OC2(C)Oc3c(C)c(O)c4c(c3C2=O)C(=O)C(C(=O)N(C)C)=C(NC(=O)/C(C)=C\C=C\C(C)C(O)C(C)C(O)C(C)C(OC(C)=O)C1C)C4=O (stereo unspecified) | > 50 mg/L | > 50 mg/L | > 50 mg/L | 0.025 mg/L (≈ 0.0326 µM) | – | –
COC(=O)C1=C2NC(=O)/C(C)=C\C=C\C(C)C(O)C(C)C(O)C(C)C(OC(C)=O)C(C)C(OC)/C=C/OC3(C)Oc4c(C)c(O)c(c(c4C3=O)C1=O)C2=O (stereo unspecified) | – | – | ~50 mg/L (≈ 66.3 µM) | 0.05 mg/L (≈ 0.0663 µM) | 25 mg/L (≈ 33.2 µM) | 25 mg/L (≈ 33.2 µM)
COC1/C=C/OC2(C)Oc3c(C)c(O)c4c(c3C2=O)C(=O)C(C(=O)N(C)N2CCCCC2)=C(NC(=O)/C(C)=C\C=C\C(C)C(O)C(C)C(O)C(C)C(OC(C)=O)C1C)C4=O (stereo unspecified) | > 50 mg/L | > 50 mg/L | > 50 mg/L | ~0.03 mg/L (≈ 0.0359 µM) | – | –
COC1/C=C/OC2(C)Oc3c(C)c(O)c4c(c3C2=O)C(=O)C(C(=O)Nc2ccc(Br)cc2)=C(NC(=O)/C(C)=C\C=C\C(C)C(O)C(C)C(O)C(C)C(OC(C)=O)C1C)C4=O (stereo unspecified) | > 50 mg/L | > 50 mg/L | > 50 mg/L | 0.1 mg/L (≈ 0.112 µM) | – | –
COC1/C=C/OC2(C)Oc3c(C)c(O)c4c(c3C2=O)C(=O)C(C(=O)OCC(O)CO)=C(NC(=O)/C(C)=C\C=C\C(C)C(O)C(C)C(O)C(C)C(OC(C)=O)C1C)C4=O (stereo unspecified) | > 50 mg/L | > 50 mg/L | > 50 mg/L | ~0.5 mg/L (≈ 0.614 µM) | – | –
COC1/C=C/OC2(C)Oc3c(C)c(O)c4c(c3C2=O)C(=O)C(C(=O)N2CCN(C)CC2)=C(NC(=O)/C(C)=C\C=C\C(C)C(O)C(C)C(O)C(C)C(OC(C)=O)C1C)C4=O (stereo unspecified) | > 50 mg/L | > 50 mg/L | > 50 mg/L | 0.1 mg/L (≈ 0.122 µM) | – | –
COC1/C=C/OC2(C)Oc3c(C)c(O)c4c(c3C2=O)C(=O)C(C(=O)NN(C)C)=C(NC(=O)/C(C)=C\C=C\C(C)C(O)C(C)C(O)C(C)C(OC(C)=O)C1C)C4=O (stereo unspecified) | > 50 mg/L | > 50 mg/L | > 50 mg/L | < 0.005 mg/L | – | –
CO[C@H]1/C=C/O[C@@]2(C)Oc3c(C)c(O)c4c(O)c(c(/C=N/N5CCN(C)CC5)c(O)c4c3C2=O)NC(=O)/C(C)=C\C=C\[C@H](C)[C@H](O)[C@@H](C)[C@@H](O)[C@@H](C)[C@H](OC(C)=O)[C@@H]1C [RIFAMPIN] | 6 mg/L (≈ 7.29 µM) | 25 mg/L (≈ 30.4 µM) | 12 mg/L (≈ 14.6 µM) | ~0.025 mg/L (≈ 0.0304 µM) | – | –
CO[C@H]1/C=C/O[C@@]2(C)Oc3c(C)c(O)c4c(O)c(cc(O)c4c3C2=O)NC(=O)/C(C)=C\C=C\[C@H](C)[C@H](O)[C@@H](C)[C@@H](O)[C@@H](C)[C@H](OC(C)=O)[C@@H]1C [RIFAMYCIN] | 100 mg/L (≈ 143 µM) | 100 mg/L (≈ 143 µM) | 100 mg/L (≈ 143 µM) | < 0.005 mg/L | – | –
